The source made the active and inactive calls. The calls are words filed in the database; no cut-off is given here.
Experiments:
[1] = target: Receptor-type tyrosine-protein kinase FLT3 (Homo sapiens) (UniProt P36888); experiment: Inhibition of FLT-3 (unknown origin) at 10 nM relative to control
How it was run: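 Purified recombinant kinase domains run in ELISA on precoated poly(Glu,Tyr) 4:1 (20 µg/mL) with 10 µM ATP in 50 mM HEPES pH 7.4, 50 mM MgCl2, 0.5 mM MnCl2, 0.2 mM Na3VO4, 1 mM DTT; 1% DMSO control; 60 min at 37 °C. Phosphotyrosine read by PY99 antibody, HRP anti-mouse IgG, OPD/H2O2 at 490 nm; inhibition = [1−A490/A490control]×100%; two separate experiments.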

[2] = system: T1, Discoidin domain-containing receptor 2 (Homo sapiens), Q16832 [I638F]; experiment: Inhibition of DDR2 I638F mutant in human NCI-H2286 cells assessed as decrease in ERK phosphorylation at […] after 2 hrs by Western blot analysis; type: cell-based
T1 sequence (whole entry): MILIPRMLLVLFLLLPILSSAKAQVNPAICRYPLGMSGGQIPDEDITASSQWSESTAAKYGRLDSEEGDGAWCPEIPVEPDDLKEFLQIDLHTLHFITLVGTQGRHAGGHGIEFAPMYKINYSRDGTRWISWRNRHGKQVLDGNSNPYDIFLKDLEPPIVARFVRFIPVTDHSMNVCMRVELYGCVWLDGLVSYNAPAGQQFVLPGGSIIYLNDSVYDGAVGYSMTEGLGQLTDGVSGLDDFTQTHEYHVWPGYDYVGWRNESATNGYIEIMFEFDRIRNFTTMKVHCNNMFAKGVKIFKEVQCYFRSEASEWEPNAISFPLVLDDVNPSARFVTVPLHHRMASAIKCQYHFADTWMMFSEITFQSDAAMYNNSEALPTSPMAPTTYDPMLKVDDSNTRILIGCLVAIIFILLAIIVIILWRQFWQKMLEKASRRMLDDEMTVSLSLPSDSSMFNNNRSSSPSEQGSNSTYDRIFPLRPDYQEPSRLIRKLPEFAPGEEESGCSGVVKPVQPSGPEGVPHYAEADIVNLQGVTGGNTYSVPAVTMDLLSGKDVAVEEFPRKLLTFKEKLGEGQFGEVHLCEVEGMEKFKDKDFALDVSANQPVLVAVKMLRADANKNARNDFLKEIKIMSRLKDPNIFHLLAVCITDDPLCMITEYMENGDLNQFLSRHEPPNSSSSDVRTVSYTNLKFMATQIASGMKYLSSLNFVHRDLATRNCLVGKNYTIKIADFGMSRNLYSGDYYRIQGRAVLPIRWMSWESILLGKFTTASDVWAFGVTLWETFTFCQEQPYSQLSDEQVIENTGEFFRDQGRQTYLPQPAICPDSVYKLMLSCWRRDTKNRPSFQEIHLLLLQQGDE
How it was run: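 NCI-H2286 cells exposed to compound for 2 h at 37 °C and lysed in SDS sample buffer. Lysates run on 10% SDS-PAGE and blotted to nitrocellulose. Membranes probed for phospho- and total DDR2, ERK and Akt, with GAPDH as loading control, and detected by HRP secondary antibody and enhanced chemiluminescence.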

Receptor-type tyrosine-protein kinase FLT3 (Homo sapiens), sequence (P36888 whole entry, the tested form may be a part): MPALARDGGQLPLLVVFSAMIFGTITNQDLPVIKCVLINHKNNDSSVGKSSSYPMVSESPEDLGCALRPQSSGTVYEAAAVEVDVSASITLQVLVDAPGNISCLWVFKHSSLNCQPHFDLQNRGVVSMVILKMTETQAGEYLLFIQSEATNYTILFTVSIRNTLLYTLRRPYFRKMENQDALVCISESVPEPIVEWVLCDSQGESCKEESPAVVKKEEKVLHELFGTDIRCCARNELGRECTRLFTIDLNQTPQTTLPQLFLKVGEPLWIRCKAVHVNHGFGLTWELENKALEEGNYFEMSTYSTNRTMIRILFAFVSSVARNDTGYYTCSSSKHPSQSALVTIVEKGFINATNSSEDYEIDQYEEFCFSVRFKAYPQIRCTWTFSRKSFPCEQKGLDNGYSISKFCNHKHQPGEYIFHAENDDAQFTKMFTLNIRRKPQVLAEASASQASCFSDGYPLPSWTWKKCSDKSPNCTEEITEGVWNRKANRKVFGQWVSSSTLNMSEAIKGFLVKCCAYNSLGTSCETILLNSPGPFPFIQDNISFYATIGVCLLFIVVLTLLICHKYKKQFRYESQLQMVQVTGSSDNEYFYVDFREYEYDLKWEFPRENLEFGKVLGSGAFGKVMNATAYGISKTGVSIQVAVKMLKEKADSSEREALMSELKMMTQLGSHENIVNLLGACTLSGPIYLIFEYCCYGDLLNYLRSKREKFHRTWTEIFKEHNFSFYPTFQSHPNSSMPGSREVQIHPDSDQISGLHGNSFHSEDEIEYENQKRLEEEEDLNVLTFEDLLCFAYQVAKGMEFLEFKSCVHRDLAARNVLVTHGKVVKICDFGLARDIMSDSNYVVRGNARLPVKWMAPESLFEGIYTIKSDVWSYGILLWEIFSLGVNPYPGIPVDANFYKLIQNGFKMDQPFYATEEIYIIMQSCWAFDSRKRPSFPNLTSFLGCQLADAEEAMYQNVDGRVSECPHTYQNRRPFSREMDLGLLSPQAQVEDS

inhibition [1]: 59.3%
inhibition [2]: Active
SMILES: Cc1ccc(C(=O)Nc2cccc(C(F)(F)F)c2)cc1-c1ccc2c(-c3cnn(C4CC4)c3)n[nH]c2c1
